Compound activity from PubChem.
HTR2A ag: mouse Htr2a agonists via beta-arrestin recruitment, primary screen, cell-based, luminescence; 5-hydroxytryptamine receptor 2A (Mus musculus), P35363; CHO-K1 mHTR2A beta-arrestin complementation; percent of 30 µM serotonin response; 360,000 tested, 0.66% active; activation, % at 7.6 µM;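 active = activation above a run cutoff, the mean activation of all tested compounds plus 3 SD, cut at about 14% in these data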;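 note: 0% = plate median of compound wells and 100% = 30 µM serotonin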
Target sequence (P35363 whole entry, looked up): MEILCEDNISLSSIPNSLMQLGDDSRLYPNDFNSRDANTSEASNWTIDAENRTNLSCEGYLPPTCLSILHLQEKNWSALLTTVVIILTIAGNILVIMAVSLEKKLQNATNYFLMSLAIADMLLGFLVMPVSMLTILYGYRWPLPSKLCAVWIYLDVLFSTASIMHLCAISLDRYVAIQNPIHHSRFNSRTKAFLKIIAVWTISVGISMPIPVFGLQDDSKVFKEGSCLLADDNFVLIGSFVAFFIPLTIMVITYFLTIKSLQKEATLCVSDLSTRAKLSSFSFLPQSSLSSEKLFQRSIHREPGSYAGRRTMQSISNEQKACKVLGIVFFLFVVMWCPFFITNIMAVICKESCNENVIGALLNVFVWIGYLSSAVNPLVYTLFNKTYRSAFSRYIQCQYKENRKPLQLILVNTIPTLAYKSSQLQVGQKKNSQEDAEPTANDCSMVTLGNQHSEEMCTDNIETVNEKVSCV
GAA850 FXN act: FXN promoter activators, primary screen, cell-based, luciferase luminescence, HEK293 lucGAA850; AID 540364, 2011; 360,000 tested, 0.56% active; activation, % at 6 µM; HEK293 lucGAA850 FXN promoter luciferase reporter, 24 h; percent of 10 µM SAHA response;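 active = activation above the average of all compounds screened plus 3 SD, cutoff fixed separately per campaign, cut at about 7.5% in these data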;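 note: 0% = DMSO wells and 100% = 10 µM SAHA wells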
MC4R barr agon: MC4R agonists recruiting beta-arrestin, primary screen, cell-based, luminescence, agonist arm of biased-ligand search; 360,000 tested, 0.98% active; activation, % at 8.9 µM; Melanocortin receptor 4 (Homo sapiens), P32245; U2OS MC4R beta-arrestin complementation; percent of melanotan II response, DMSO zero;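 active = activation above a per-plate cutoff, the mean activation of sample wells on that plate plus 3 SD, cut at about 8% in these data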
AHR act: AHR activators, primary screen, cell-based, luminescence, luciferase reporter, human; Aryl hydrocarbon receptor (Homo sapiens), P35869; AHR-responsive luciferase reporter cells; activation, % at 5 µM; 320,000 tested, 2.5% active; in the data active = activation above about 47%;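 note: 0% = vehicle wells and 100% = reference agonist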
MC4R antagonist: MC4R antagonists of cAMP signaling, primary screen, cell-based, TR-FRET, antagonist arm of biased-ligand search. Melanocortin receptor 4 (Homo sapiens), P32245. 360,000 tested, 0.48% active. MC4R-expressing cells, MTII-stimulated cAMP, LANCE TR-FRET. inhibition, % at 6.5 µM;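 active = inhibition above its plate's cutoff, the mean of tested wells on that plate plus 3 SD, cut at about 29% in these data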;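 note: 0% = Melanotan II alone and 100% = Melanotan II plus saturating MCL0020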
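Assay system: human MC4R-expressing U2OS cells; reagent: Melanotan II stimulation of cells; dosing: 6.5 µM single dose; timing: compound 30 min, challenge 1 h, detection 1 h; signal: TR-FRET cAMP assay; replicates: one well per compound, no replicates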
MC4R barr conf: MC4R beta-arrestin agonists, retest, confirmation, cell-based, luminescence, U2OS; shares compounds with MC4R barr agon; U2OS MC4R beta-arrestin recruitment; scaled DMSO 0%, Melanotan II 100%; activation, % at 8.9 µM; 2,400 tested, 31% active; AID 602192, 2012;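 active = mean activation across replicates above the hit cutoff set in the earlier primary screen, cut at about 8% in these data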
MOR DOR agonist: agonists of MOR-DOR heterodimerization, counter-screen for MC4R biased agonist project, cell-based, luminescence; shares compounds with MC4R barr agon; U2OS PathHunter beta-arrestin, beta-gal luminescence; percent of deltorphin B response, DMSO zero; activation, % at 9.2 µM; 2,400 tested, 5.8% active; AID 602194, 2012;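 active = mean activation across replicates exceeds the hit threshold derived in the earlier primary screen, cut at about 18% in these data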;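 note: 100% = deltorphin B at 0.9 µM final and 0% = DMSO alone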
An asterisk follows results filed as active; . = no result shown. Most compounds without a hit are left out; they make up all but 4.7% or so of the library.

SMILES | HTR2A ag | GAA850 FXN act | MC4R barr agon | AHR act | MC4R antagonist | MC4R barr conf | MOR DOR agonist
O=C(COC(=O)c1ccccc1Nc1ccccc1)Nc1ccccc1 | -4 | 2 | 15* | 3 | 4 | 3 | 8
COc1cc(/C=N/Nc2ccccc2[N+](=O)[O-])cc(OC)c1O | -4 | 4 | 10.0* | 15 | -12 | -4 | 6
CNC(=O)COC(=O)c1ccccc1Nc1ccccc1 | -3 | 2 | -3 | -1 | 14 | . | .
Cc1ccc(CNc2ccc3c(c2)ncn3C)cc1 | -9 | 6 | -2 | 19 | 6 | . | .
Cc1ccc2cc(/C=N/NC(=O)[C@H]3C[C@@H]3c3ccccc3)c(Cl)nc2c1 | -4 | 3 | 24* | 13 | 7 | 3 | 4
Cc1cc(F)cc(-c2cc(C(=O)NCc3ccc(C(F)(F)F)cc3)[nH]n2)c1 | -6 | 0 | 14* | . | 7 | 3 | 6
Cc1cc(C)cc(NC(=O)Nc2ccc(NC(=O)c3ccccc3O)cc2)c1 | 0 | -1 | 16* | 4 | 18 | 6 | 13
Cc1cccc(NC(=O)CSc2nc(COc3ccccc3)nc3ccccc23)c1C | 0 | -1 | 20* | 10 | 7 | 3 | 4
COc1cc(/C=C2/CC/C(=C/c3ccc(O)c(OC)c3)C2=O)ccc1O | -2 | 1 | 55* | -2 | -12 | 32* | 18*
O=C(NCc1ccccn1)c1cccc(S(=O)(=O)N2CCCCC2)c1 | -4 | 2 | 1 | -1 | 5 | . | .
COC(=O)c1ccc(CSc2nc3ccccc3c(=O)n2-c2ccc(OC)c(OC)c2)o1 | 3 | 7 | -3 | 5 | -1 | . | .
Cc1ccc(-c2cc(-c3ccccc3)c(C#N)c(N)n2)o1 | 4 | -2 | -2 | 6 | 3 | . | .
CCOC(=O)c1c(C)nc(-c2ccccc2)nc1NC(C)=O | 2 | 1 | -2 | 40 | -2 | . | .
CCOc1ccc(C(=O)OCC(=O)Nc2ccc(SC(F)F)cc2)cc1OCC | 1 | 1 | 19* | 2 | 2 | 3 | 5
COc1ccc(CN2C(=O)CCCC2(C)c2nc3ccccc3[nH]2)cc1 (stereo not given) | 1 | . | . | . | . | . | .
CC(O)(c1ccc(Cl)cc1)C(c1ccccc1)c1ccccn1 (stereo not given) | -1 | 1 | 0 | . | 5 | . | .
CC(=O)c1ccc(NC(=O)COC(=O)c2ccccc2Nc2ccccc2)cc1 | -7 | 3 | 10* | 1 | 4 | 4 | 6
COc1ccc([C@H]2C[C@@H](O)[C@H](n3cc(COC(=O)c4ccccc4)nn3)CN2C(=O)c2cccs2)cc1 | -1 | -2 | -1 | . | 4 | . | .
O=C(Nc1ccccc1)Nc1ccc(NC(=O)c2ccccc2O)cc1 | -3 | 1 | 1 | 1 | -1 | . | .
COc1cc(/C=N/Nc2ccc(S(N)(=O)=O)cc2[N+](=O)[O-])cc(OC)c1O | -2 | -2 | 0 | 3 | 2 | . | .
Cc1nc2ccc(-c3nc4ccc(N)cc4[nH]3)cc2[nH]1 | 0 | 2 | -3 | 8 | -17 | . | .
CCc1cccc(C)c1NC(=O)c1cc(=O)[nH]c2ccc(S(=O)(=O)N3CCOCC3)cc12 | 0 | -1 | -3 | 0 | 16 | . | .
NNc1ccc(S(=O)(=O)N2CCCCC2)cn1 | -1 | 0 | 12* | 5 | 2 | -3 | 1
COc1ccc(SC[C@H](Cc2ccccc2)N2CC[C@@H](C)CCC2=O)cc1 | 3 | 1 | 4 | 0 | 9 | . | .
